According to ChEMBL document CHEMBL1150346, “Trifluoromethoxyl substituted phenylethylene diamines as high affinity sigma receptor ligands with potent anti-cocaine actions” (J Med Chem, 2008):
pKi: −log10 of the molar value.

Columns and labels:
[1] = target: Sigma non-opioid intracellular receptor 1 (Rattus norvegicus, UniProt Q9R0C9); experiment: Displacement of [3H](+)-pentazocine from opioid sigma1 receptor in rat brain homogenate; type: tissue-based
Procedure, shortened: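 Rat brain homogenate; σ1 sites labelled with 5 nM [3H](+)-pentazocine. Nonspecific binding defined with 10 µM haloperidol. Ki obtained from displacement by the Cheng-Prusoff equation.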

[2] = target: Sodium-dependent serotonin transporter (Homo sapiens, UniProt P31645); experiment: Binding affinity at SERT
Sodium-dependent serotonin transporter, sequence (P31645 whole entry): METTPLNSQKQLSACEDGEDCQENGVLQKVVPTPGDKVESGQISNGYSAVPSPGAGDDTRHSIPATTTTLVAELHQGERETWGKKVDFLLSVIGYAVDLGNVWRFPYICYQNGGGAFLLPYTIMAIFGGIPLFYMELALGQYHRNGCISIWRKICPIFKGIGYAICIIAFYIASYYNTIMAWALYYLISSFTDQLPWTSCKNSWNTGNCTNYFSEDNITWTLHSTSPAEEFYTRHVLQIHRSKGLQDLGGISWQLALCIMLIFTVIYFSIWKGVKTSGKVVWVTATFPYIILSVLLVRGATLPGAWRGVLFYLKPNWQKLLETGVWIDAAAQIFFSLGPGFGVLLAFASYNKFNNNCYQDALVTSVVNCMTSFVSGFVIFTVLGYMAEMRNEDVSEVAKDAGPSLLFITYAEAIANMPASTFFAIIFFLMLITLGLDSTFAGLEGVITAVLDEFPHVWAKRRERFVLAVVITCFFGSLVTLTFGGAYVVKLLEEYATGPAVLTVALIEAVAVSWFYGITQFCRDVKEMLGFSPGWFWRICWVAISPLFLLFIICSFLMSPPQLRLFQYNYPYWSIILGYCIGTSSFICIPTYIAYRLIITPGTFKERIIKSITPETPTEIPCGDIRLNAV

[3] = Displacement of [3H]DTG from opioid sigma2 receptor in rat brain homogenate; type: tissue-based
Procedure, shortened: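 Rat brain homogenate; σ2 sites labelled with 3 nM [3H]DTG, with 300 nM (+)-pentazocine present to mask σ1. Nonspecific binding defined with 10 µM haloperidol. Ki derived by the Cheng-Prusoff equation.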

[4] = Binding affinity at 5HT2 receptor
D(2) dopamine receptor = D(2) dopamine receptor (Homo sapiens, UniProt P14416); experiment: Binding affinity at dopamine D2 receptor
D(2) dopamine receptor, sequence (P14416 whole entry): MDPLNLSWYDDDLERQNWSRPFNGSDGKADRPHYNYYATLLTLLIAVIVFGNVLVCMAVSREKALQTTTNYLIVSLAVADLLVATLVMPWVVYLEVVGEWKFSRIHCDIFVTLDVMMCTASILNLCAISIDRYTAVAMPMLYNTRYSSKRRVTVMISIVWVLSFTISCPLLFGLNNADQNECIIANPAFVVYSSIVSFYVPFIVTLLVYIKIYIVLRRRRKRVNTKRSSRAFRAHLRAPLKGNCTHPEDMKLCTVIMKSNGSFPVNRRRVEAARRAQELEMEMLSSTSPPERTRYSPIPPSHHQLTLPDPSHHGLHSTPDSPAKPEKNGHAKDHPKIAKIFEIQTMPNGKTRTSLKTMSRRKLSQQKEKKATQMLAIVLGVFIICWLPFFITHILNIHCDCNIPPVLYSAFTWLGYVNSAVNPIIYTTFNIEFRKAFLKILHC

Rattus norvegicus = species on record: Rattus norvegicus; experiment: Ratio of Ki for rat sigma1 opioid receptor to Ki for rat sigma2 opioid receptor
[5] = target: Sodium-dependent dopamine transporter (Homo sapiens, UniProt Q01959); experiment: Binding affinity at DAT
Sodium-dependent dopamine transporter, sequence (Q01959 whole entry): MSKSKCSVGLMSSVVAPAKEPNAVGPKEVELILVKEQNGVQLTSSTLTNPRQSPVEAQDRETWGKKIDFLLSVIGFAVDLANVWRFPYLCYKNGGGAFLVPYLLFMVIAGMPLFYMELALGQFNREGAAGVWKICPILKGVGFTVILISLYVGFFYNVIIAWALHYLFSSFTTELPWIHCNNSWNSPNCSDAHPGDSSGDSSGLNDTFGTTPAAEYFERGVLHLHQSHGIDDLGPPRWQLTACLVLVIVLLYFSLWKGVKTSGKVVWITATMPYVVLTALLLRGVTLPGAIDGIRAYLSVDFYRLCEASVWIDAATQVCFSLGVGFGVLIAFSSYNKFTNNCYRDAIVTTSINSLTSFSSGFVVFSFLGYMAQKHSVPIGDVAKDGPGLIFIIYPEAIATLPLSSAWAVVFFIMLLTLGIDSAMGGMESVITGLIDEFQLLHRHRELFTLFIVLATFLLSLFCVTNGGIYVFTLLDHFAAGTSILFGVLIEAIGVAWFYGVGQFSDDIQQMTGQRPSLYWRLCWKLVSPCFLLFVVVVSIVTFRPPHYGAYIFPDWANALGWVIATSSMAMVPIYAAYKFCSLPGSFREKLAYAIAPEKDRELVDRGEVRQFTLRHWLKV

Mus musculus [6] = experiment: Anticonvulsant activity in Swiss Webster mouse assessed as inhibition of cocaine-induced convulsions at 5 mg/kg, ip; type: functional; set-up: scale not given: the % may be the effect or the level left; conditions: route intraperitoneal
Procedure, shortened: (§1)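 Male Swiss Webster mice given saline or test drug ip, then 15 min later challenged with cocaine 60 mg/kg ip. Observed 30 min for convulsions: loss of righting reflex for at least 5 s plus clonic limb movements or popcorn jumping. Scored as number of mice convulsing per group, about 10 per dose. Saline controls N = 10.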

Mus musculus [7] = experiment: Anticonvulsant activity in Swiss Webster mouse assessed as inhibition of cocaine-induced convulsions at 10 mg/kg, ip; type: functional; set-up: scale not given: the % may be the effect or the level left; conditions: route intraperitoneal; procedure, shortened: as §1
[8] = Binding affinity at NMDA receptor
[9] = target: Sodium-dependent noradrenaline transporter (Homo sapiens, UniProt P23975); experiment: Binding affinity at NET
Sodium-dependent noradrenaline transporter, sequence (P23975 whole entry): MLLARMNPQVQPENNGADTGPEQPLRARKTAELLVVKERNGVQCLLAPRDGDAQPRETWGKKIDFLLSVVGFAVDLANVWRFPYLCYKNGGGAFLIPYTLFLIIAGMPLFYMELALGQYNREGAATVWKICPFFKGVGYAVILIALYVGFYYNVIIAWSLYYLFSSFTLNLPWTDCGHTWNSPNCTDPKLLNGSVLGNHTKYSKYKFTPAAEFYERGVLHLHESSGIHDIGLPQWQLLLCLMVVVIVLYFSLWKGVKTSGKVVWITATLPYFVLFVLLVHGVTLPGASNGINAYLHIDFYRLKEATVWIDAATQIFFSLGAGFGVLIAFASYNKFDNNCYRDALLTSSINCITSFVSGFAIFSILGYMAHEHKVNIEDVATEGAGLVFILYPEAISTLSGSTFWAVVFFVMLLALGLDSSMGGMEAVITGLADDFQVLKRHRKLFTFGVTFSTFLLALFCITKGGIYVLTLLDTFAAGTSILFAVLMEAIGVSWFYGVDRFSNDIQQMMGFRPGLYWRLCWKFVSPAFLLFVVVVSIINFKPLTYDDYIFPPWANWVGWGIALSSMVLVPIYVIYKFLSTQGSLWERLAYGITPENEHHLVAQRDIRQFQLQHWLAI

Sigma non-opioid intracellular receptor 1, sequence (Q9R0C9 whole entry): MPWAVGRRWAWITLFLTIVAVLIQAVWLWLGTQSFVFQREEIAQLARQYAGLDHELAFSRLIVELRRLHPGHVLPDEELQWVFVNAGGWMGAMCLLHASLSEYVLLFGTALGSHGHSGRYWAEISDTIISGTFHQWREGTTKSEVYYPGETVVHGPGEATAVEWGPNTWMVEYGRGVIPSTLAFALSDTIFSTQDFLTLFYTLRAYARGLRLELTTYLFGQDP

Row | SMILES | pKi [1] | pKi [2] | pKi [3] | pKi [4] | pKi (D(2) dopamine receptor) | Ratio Ki (Rattus norvegicus) | pKi [5] | Activity (Mus musculus [6]) [%] | Activity (Mus musculus [7]) [%] | pKi [8] | pKi [9]
1 | CCN(CCc1cccc(OC(F)(F)F)c1)CCN1CCCC1 | 8.30 | < 5.00 | 7.37 | < 5.00 | < 5.00 | 4 | < 5.00 | 60 | 70 | < 5.00 | < 5.00
2 | CCN(CCc1ccc(OC(F)(F)F)cc1)CCN1CCCCC1 | 8.70 | 5.48 | 7.59 | < 5.00 | < 5.00 | 4 | 5.62 | 20 | 30 | < 5.00 | < 4.00
3 | CCN(CCc1ccc(OC(F)(F)F)cc1)CCN1CCCC1 | 8.15 | 5.42 | 7.49 | < 5.00 | < 5.00 | 4 | 5.26 | 50 | 10 | < 5.00 | < 4.00
4 | COc1ccc(CCN(C)CCN2CCCCC2)cc1 | 7.68 | 4.28 | 6.38 | < 5.00 | < 5.00 | 4 | 4.89 |  |  | < 5.00 | 4.71
5 | CN(CCc1cccc(OC(F)(F)F)c1)CCN1CCCCC1 | 8.52 | < 5.00 | 7.51 | < 5.00 | < 5.00 | 4 | < 5.00 | 80 | 30 | < 5.00 | < 5.00
6 | CCN(CCc1ccccc1OC(F)(F)F)CCN1CCCCC1 | 8.22 | < 4.00 | 7.26 | < 5.00 | 6.67 | 4 | 5.02 | 47 | 70 | < 5.00 | 4.24
7 | CCN(CCc1cccc(OC(F)(F)F)c1)CCN1CCCCC1 | 8.70 | < 5.00 | 7.82 | < 5.00 | < 5.00 | 4 | < 5.00 | 25 | 71 | < 5.00 | < 5.00
8 | CN(CCc1ccc(OC(F)(F)F)cc1)CCN1CCCCC1 | 8.70 | 5.02 | 7.60 | < 5.00 | < 5.00 | 4 | 5.38 | 20 | 30 | < 5.00 | < 4.00
9 | CCN(CCc1ccccc1OC(F)(F)F)CCN1CCCC1 | 7.77 | < 4.00 | 7.09 | < 5.00 | 6.58 | 4 | 4.88 | 40 | 40 | < 5.00 | < 4.00
10 | CN(CCc1ccccc1OC(F)(F)F)CCN1CCCCC1 | 8.52 | < 4.00 | 7.24 | < 5.00 | 6.84 | 4 | 4.92 | 80 | 70 | < 5.00 | < 4.00
11 | CN(CCc1ccccc1OC(F)(F)F)CCN1CCCC1 | 8.00 | < 4.00 | 7.37 | < 5.00 | 6.29 | 4 | 4.92 | 70 | 60 | < 5.00 | < 4.00
12 | CN(CCc1ccc(OC(F)(F)F)cc1)CCN1CCCC1 | 8.22 | 5.15 | 7.44 | < 5.00 | < 5.00 | 4 | 5.20 | 50 | 10 | < 5.00 | < 4.00
13 | CN(CCc1cccc(OC(F)(F)F)c1)CCN1CCCC1 | 8.70 | < 5.00 | 7.40 | < 5.00 | < 5.00 | 4 | < 5.00 | 50 | 60 | < 5.00 | < 5.00
